17 compounds from ChEMBL document CHEMBL2146449, “Design, synthesis, and biological evaluation of the analogues of glaziovianin A, a potent antitumor isoflavone” (Bioorg Med Chem, 2012) can be followed below.

Usually IC50 stands for the concentration needed to halve the response being measured.

Each structure is given as a SMILES string. The source made the active and inactive calls. No cut-off for these calls is given here. Some results are limits rather than exact numbers.

Assay [1] concerns HeLa S3. Description: Ratio of glaziovianin A IC50 to compound IC50 for human HeLaS3 cells. The class given is functional.
A short description of assay [2]: Cytotoxicity against human HeLaS3 cells after 48 hrs by WST8 assay. The class given is functional, cell-based. The following applies: HeLa S3, 48 h. The procedure, abridged:
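HeLa S3 seeded at 3 × 10^3 cells/well, left overnight, then given a range of compound concentrations for 48 h. WST-8 added for 2 h and absorbance read at 450 nm. Viability (% control) = (sample − blank)/(0 µM well − blank) × 100. Cells in DMEM + 10% FCS, 37 °C, 5% CO2.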
In general terms: Formazan colour is commonly taken as a measure of viable cells.

Assay [3] relates to HeLa S3. Put plainly: Induction of mitotic arrest in human HeLaS3 cells assessed as abnormal multipolar spindles at 1 uM after 6 hrs by immunofluorescence staining. The format is functional, cell-based. Put shortly: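 HeLa S3 at 3 × 10^4 cells/mL grown on coverslips, treated 6 h, fixed in -20 °C MeOH for 5 min. Anti-α-tubulin DM1A (1:250) in PBS with 0.5% BSA for 1 h at 37 °C, then Alexa488 anti-mouse IgG (1:2000) for 1 h. DAPI 0.1 µg/mL for chromosomes; spindles examined by fluorescence microscopy. DMSO control.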

A short description of assay [4]: Cell cycle arrest in human HeLaS3 cells assessed as accumulation at G2/M phase at 1 uM after 24 hrs by flow cytometric analysis. The format is functional, cell-based. As to conditions: HeLa S3. The procedure, abridged: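 HeLa S3 cells at 3 × 10^4 cells/mL exposed to compound for 24 h, harvested, fixed in 70% EtOH at -20 °C, stained with propidium iodide; DNA content read by flow cytometry. DMSO-treated cells as control. Cells kept in DMEM with 10% FCS at 37 °C, 5% CO2.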
Background: In flow cytometry, cells or beads pass a laser one at a time.

For the compound `COc1cc2occ(-c3cc(OC)c(OC)c(OC)c3OC)c(=O)c2cc1OC`, in the assay on HeLa S3 [1], the “Ratio IC50” value was 0.027. The compound further returned an IC50 in assay [2] of 22 µM. Take `COc1cc2c(=O)c(-c3cc(OC)c4c(c3OC)OCO4)coc2cc1OC/C=C/CCC(=O)NCCCCCCNC(=O)CCCC[C@@H]1SC[C@@H]2NC(=O)N[C@@H]21`: the “Ratio IC50” value with HeLa S3 [1] stood at 0.038. Moreover, it took 15.5 µM to reach half-maximal inhibition in assay [2] (IC50).

Regarding `COc1cc2c(=O)c(-c3cc(OC)c4c(c3OC)OCO4)coc2cc1OCCCCCC(=O)NCCCCCCNC(=O)CCCC[C@@H]1SC[C@@H]2NC(=O)N[C@@H]21`, the “Ratio IC50” value with HeLa S3 [1] is 0.039. The compound further displayed an IC50 in assay [2] of 15.2 µM.

Turning to `C#CCOc1cc2occ(-c3cc(OC)c4c(c3OC)OCO4)c(=O)c2cc1OC`, the result (with HeLa S3 [3]; in assay [4]) was Active. Moreover, the “Ratio IC50” value in the assay on HeLa S3 [1] was 3.5. Besides, in assay [2], the IC50 came to 0.17 µM. On to `C=CCOc1cc2occ(-c3cc(OC)c4c(c3OC)OCO4)c(=O)c2cc1OC`, for which the outcome (in the assay on HeLa S3 [3]; in assay [4]) was Active. Moreover, the “Ratio IC50” value in the assay on HeLa S3 [1] is 1.3. This compound also returned an IC50 in assay [2] of 0.46 µM. `COc1cc2occ(-c3ccc4c(c3)OCO4)c(=O)c2cc1OC`: the “Ratio IC50” value in the assay on HeLa S3 [1] stood at 0.01. The compound `COc1cc2c(=O)c(-c3cc(OC)c4c(c3OC)OCO4)coc2cc1OC1CCCCO1` (stereo not drawn) showed an IC50 in assay [2] above 100 µM.

In turn, `COc1cc2c(=O)c(-c3cc(OC)c4c(c3OC)OCO4)coc2cc1OCC(O)CO` (stereo not drawn) gave an IC50 in assay [2] above 100 µM. Take `COc1cc2occ(-c3cc(OC)c4c(c3OC)OCO4)c(=O)c2cc1OC` [GLAZIOVIANIN A]: the outcome (in the assay on HeLa S3 [3]; in assay [4]) was Active. The same compound gave an IC50 in assay [2] of 0.59 µM. As for `COc1cc2c(=O)c(-c3cc(OC)c4c(c3OC)OCO4)coc2cc1OC/C=C/CCC(=O)NCCCCCCNC(=O)CCCC1=C2C(C)=CC(C)=[N+]2[B-](F)(F)n2c(C)cc(C)c21`, the “Ratio IC50” value with HeLa S3 [1] is 0.034. Further, in assay [2], the midpoint of inhibition, the IC50, lay at 17.4 µM. For `COc1cc2occ(-c3c(Br)c(OC)c4c(c3OC)OCO4)c(=O)c2cc1OC` the same measures were 0.009 and 67.8 µM.

Turning to `COc1cc2occ(-c3cc(OC)c4c(c3OC)OC(C)(C)O4)c(=O)c2cc1OC`, the IC50 in assay [2] was above 100 µM. Take `COc1cc2c(=O)c(-c3cc(OC)c4c(c3OC)OCO4)coc2cc1OCc1ccccc1`: the result (in the assay on HeLa S3 [3]; in assay [4]) was Active. Also, in the assay with HeLa S3 [1], the “Ratio IC50” value stood at 3.1. In addition, inhibition in assay [2] was half-maximal at 0.19 µM (IC50). As to `COc1cc(-c2coc3cc(OC)c(OC)c(OC)c3c2=O)c(OC)c2c1OCO2`, the IC50 in assay [2] was above 100 µM. Same read-out and setting: the result for `COc1cc2c(=O)c(-c3cc(OC)c4c(c3OC)OCO4)coc2cc1O` reads above 100 µM. In assay [2], `COc1cc2c(=O)c(-c3cc(OC)c4c(c3OC)OCO4)coc2cc1OC1O[C@H](CO)[C@@H](O)[C@H](O)[C@H]1O` (mixture of isomers) showed an IC50 above 100 µM.

In assay [2], `COc1cc2c(=O)c(-c3cc(OC)c4c(c3OC)OCO4)coc2cc1OC1O[C@H](COC(C)=O)[C@@H](OC(C)=O)[C@H](OC(C)=O)[C@H]1OC(C)=O` (mixture of isomers) registered an IC50 above 100 µM.
